Measured values taken from ChEMBL document CHEMBL1153954, “Promiscuous aggregate-based inhibitors promote enzyme unfolding” (J Med Chem, 2009).
The source made the active and inactive calls. The rule behind the calls is not given here.

What was measured:
[1] = biological target: AmpC (Escherichia coli) (UniProt Q83TT7); assay: (§1) Aggregation based inhibition of Escherichia coli AmpC assessed as solvent accessibility of AmpC peptide fragment spanning 8-18 amino acid sequence by measuring ratio of side chain surface area to random coil values per amino acid reside by hydrogen-deuterium exchange mass spectrometry relative to control; set-up: scale not given: the % may be the effect or the level left
Chain of AmpC (Escherichia coli) (Q83TT7 as listed by the source): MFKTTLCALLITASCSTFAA
Method in brief: (§2)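 Side-chain solvent accessibility per peptide was calculated from the structure with a 1.4 Å probe radius and default atomic radii and solvation parameters. Each value is the average over residues of the side-chain surface area relative to its random-coil value. Above 50% is exposed; below 20% is buried.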

[2] = biological target: AmpC (Escherichia coli) (UniProt Q83TT7); assay: Aggregation based inhibition of Escherichia coli AmpC assessed as increase in deuteration of AmpC peptide fragment spanning 42-56 amino acid sequence after 1 hr by hydrogen-deuterium exchange mass spectrometry relative to control
Method in brief: (§3)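 AmpC β-lactamase diluted from a 215 μM stock (50 mM KPi, pH 7.0) into deuterated 50 mM MOPS in D2O, pH 7.0. Final enzyme was 0.16 μM with 100 μM aggregator (0.5% DMSO) or 16 μM without. Aggregate samples were centrifuged 16000g for 5 min and the pellet kept. Triton X-100 was added to release enzyme. Samples were quenched with ice-cold 0.1% TFA pH 2.5, digested on immobilized pepsin 5 min on ice, then analysed by chilled fast-gradient LC-MS. Deuterium uptake is centroid mass shift versus the undeuterated control, not corrected for back exchange. Ratio is inhibited over uninhibited, from three replicates.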

[3] = biological target: AmpC (Escherichia coli) (UniProt Q83TT7); assay: as §1, with “105-128” for “8-18”; set-up: scale not given: the % may be the effect or the level left; method in brief: as §2
[4] = biological target: AmpC (Escherichia coli) (UniProt Q83TT7); assay: Aggregation based inhibition of Escherichia coli AmpC assessed as increase in deuteration of AmpC peptide fragment spanning 336-350 amino acid sequence after 10 mins by hydrogen-deuterium exchange mass spectrometry relative to control; method in brief: as §3
[5] = biological target: AmpC (Escherichia coli) (UniProt Q83TT7); assay: as §1, with “132-146” for “8-18”; set-up: scale not given: the % may be the effect or the level left; method in brief: as §2
[6] = biological target: AmpC (Escherichia coli) (UniProt Q83TT7); assay: Aggregation based inhibition of Escherichia coli AmpC assessed as increase in deuteration of AmpC peptide fragment spanning 8-18 amino acid sequence after 1 hr by hydrogen-deuterium exchange mass spectrometry relative to control; method in brief: as §3
[7] = biological target: AmpC (Escherichia coli) (UniProt Q83TT7); assay: Aggregation based inhibition of Escherichia coli AmpC assessed as increase in deuteration of AmpC peptide fragment spanning 42-56 amino acid sequence after 8 hrs by hydrogen-deuterium exchange mass spectrometry relative to control; method in brief: as §3
[8] = biological target: AmpC (Escherichia coli) (UniProt Q83TT7); assay: Aggregation based inhibition of Escherichia coli AmpC assessed as increase in deuteration of AmpC peptide fragment spanning 105-128 amino acid sequence after 8 hrs by hydrogen-deuterium exchange mass spectrometry relative to control; method in brief: as §3
[9] = biological target: AmpC (Escherichia coli) (UniProt Q83TT7); assay: as §1, with “271-289” for “8-18”; set-up: scale not given: the % may be the effect or the level left; method in brief: as §2
[10] = biological target: AmpC (Escherichia coli) (UniProt Q83TT7); assay: Aggregation based inhibition of Escherichia coli AmpC assessed as increase in deuteration of AmpC peptide fragment spanning 336-350 amino acid sequence after 1 hr by hydrogen-deuterium exchange mass spectrometry relative to control; method in brief: as §3
[11] = biological target: AmpC (Escherichia coli) (UniProt Q83TT7); assay: as §1, with “323-332” for “8-18”; set-up: scale not given: the % may be the effect or the level left; method in brief: as §2
[12] = biological target: AmpC (Escherichia coli) (UniProt Q83TT7); assay: Aggregation based inhibition of Escherichia coli AmpC assessed as increase in deuteration of AmpC peptide fragment spanning 323-332 amino acid sequence after 1 hr by hydrogen-deuterium exchange mass spectrometry relative to control; method in brief: as §3
[13] = biological target: AmpC (Escherichia coli) (UniProt Q83TT7); assay: Aggregation based inhibition of Escherichia coli AmpC assessed as increase in deuteration of AmpC peptide fragment spanning 323-332 amino acid sequence after 8 hrs by hydrogen-deuterium exchange mass spectrometry relative to control; method in brief: as §3
[14] = biological target: AmpC (Escherichia coli) (UniProt Q83TT7); assay: Aggregation based inhibition of Escherichia coli AmpC assessed as increase in deuteration of AmpC peptide fragment spanning 105-128 amino acid sequence after 1 hr by hydrogen-deuterium exchange mass spectrometry relative to control; method in brief: as §3
[15] = biological target: AmpC (Escherichia coli) (UniProt Q83TT7); assay: Aggregation based inhibition of Escherichia coli AmpC assessed as increase in deuteration of AmpC peptide fragment spanning 109-128 amino acid sequence after 1 hr by hydrogen-deuterium exchange mass spectrometry relative to control; method in brief: as §3
[16] = biological target: AmpC (Escherichia coli) (UniProt Q83TT7); assay: as §1, with “109-128” for “8-18”; set-up: scale not given: the % may be the effect or the level left; method in brief: as §2
[17] = biological target: AmpC (Escherichia coli) (UniProt Q83TT7); assay: as §1, with “243-250” for “8-18”; set-up: scale not given: the % may be the effect or the level left; method in brief: as §2
[18] = biological target: AmpC (Escherichia coli) (UniProt Q83TT7); assay: Aggregation based inhibition of Escherichia coli AmpC assessed as increase in deuteration of AmpC peptide fragment spanning 291-322 amino acid sequence after 1 hr by hydrogen-deuterium exchange mass spectrometry relative to control; method in brief: as §3
[19] = biological target: AmpC (Escherichia coli) (UniProt Q83TT7); assay: Aggregation based inhibition of Escherichia coli AmpC assessed as increase in deuteration of AmpC peptide fragment spanning 8-18 amino acid sequence after 10 mins by hydrogen-deuterium exchange mass spectrometry relative to control; method in brief: as §3
[20] = biological target: AmpC (Escherichia coli) (UniProt Q83TT7); assay: Aggregation based inhibition of Escherichia coli AmpC assessed as increase in deuteration of AmpC peptide fragment spanning 109-128 amino acid sequence after 10 mins by hydrogen-deuterium exchange mass spectrometry relative to control; method in brief: as §3
[21] = biological target: AmpC (Escherichia coli) (UniProt Q83TT7); assay: Aggregation based inhibition of Escherichia coli AmpC assessed as increase in deuteration of AmpC peptide fragment spanning 105-128 amino acid sequence after 10 mins by hydrogen-deuterium exchange mass spectrometry relative to control; method in brief: as §3
[22] = biological target: AmpC (Escherichia coli) (UniProt Q83TT7); assay: as §1, with “336-350” for “8-18”; set-up: scale not given: the % may be the effect or the level left; method in brief: as §2
[23] = biological target: AmpC (Escherichia coli) (UniProt Q83TT7); assay: Aggregation based inhibition of Escherichia coli AmpC assessed as increase in deuteration of AmpC peptide fragment spanning 109-128 amino acid sequence after 8 hrs by hydrogen-deuterium exchange mass spectrometry relative to control; method in brief: as §3
[24] = biological target: AmpC (Escherichia coli) (UniProt Q83TT7); assay: Aggregation based inhibition of Escherichia coli AmpC assessed as increase in deuteration of AmpC peptide fragment spanning 291-322 amino acid sequence after 8 hrs by hydrogen-deuterium exchange mass spectrometry relative to control; method in brief: as §3
[25] = biological target: AmpC (Escherichia coli) (UniProt Q83TT7); assay: Aggregation based inhibition of Escherichia coli AmpC assessed as increase in deuteration of AmpC peptide fragment spanning 8-18 amino acid sequence after 8 hrs by hydrogen-deuterium exchange mass spectrometry relative to control; method in brief: as §3
[26] = biological target: AmpC (Escherichia coli) (UniProt Q83TT7); assay: Aggregation based inhibition of Escherichia coli AmpC assessed as increase in deuteration of AmpC peptide fragment spanning 132-146 amino acid sequence after 10 mins by hydrogen-deuterium exchange mass spectrometry relative to control; method in brief: as §3
[27] = biological target: AmpC (Escherichia coli) (UniProt Q83TT7); assay: Aggregation based inhibition of Escherichia coli AmpC assessed as increase in deuteration of AmpC peptide fragment spanning 132-146 amino acid sequence after 1 hr by hydrogen-deuterium exchange mass spectrometry relative to control; method in brief: as §3
[28] = biological target: AmpC (Escherichia coli) (UniProt Q83TT7); assay: Aggregation based inhibition of Escherichia coli AmpC assessed as increase in deuteration of AmpC peptide fragment spanning 271-289 amino acid sequence after 8 hrs by hydrogen-deuterium exchange mass spectrometry relative to control; method in brief: as §3
[29] = biological target: AmpC (Escherichia coli) (UniProt Q83TT7); assay: Aggregation based inhibition of Escherichia coli AmpC assessed as increase in deuteration of AmpC peptide fragment spanning 271-289 amino acid sequence after 10 mins by hydrogen-deuterium exchange mass spectrometry relative to control; method in brief: as §3
[30] = biological target: AmpC (Escherichia coli) (UniProt Q83TT7); assay: Aggregation based inhibition of Escherichia coli AmpC assessed as increase in deuteration of AmpC peptide fragment spanning 271-289 amino acid sequence after 1 hr by hydrogen-deuterium exchange mass spectrometry relative to control; method in brief: as §3
[31] = biological target: AmpC (Escherichia coli) (UniProt Q83TT7); assay: Aggregation based inhibition of Escherichia coli AmpC assessed as increase in deuteration of AmpC peptide fragment spanning 243-250 amino acid sequence after 10 mins by hydrogen-deuterium exchange mass spectrometry relative to control; method in brief: as §3
[32] = biological target: AmpC (Escherichia coli) (UniProt Q83TT7); assay: Inhibition of Escherichia coli AmpC assessed as induction of protein unfolding measured by trypsin mediated degradation of compound-AmpC enzyme complex at 100 uM after 4 hrs by gel electrophoresis
Method in brief: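 AmpC (0.5 μM) was preincubated 5 min with or without 100 μM aggregator in 50 mM KPi, pH 7.0, 1% DMSO final. Trypsin (0.01 or 0.025 mg/mL) was then added, and digestion ran at room temperature for 0, 15, 30 min, 1 h or 4 h. Samples were boiled in DTT-containing loading buffer and the AmpC band was followed by SDS-PAGE.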

[33] = biological target: AmpC (Escherichia coli) (UniProt Q83TT7); assay: Aggregation based inhibition of Escherichia coli AmpC assessed as increase in deuteration of AmpC peptide fragment spanning 42-56 amino acid sequence after 10 mins by hydrogen-deuterium exchange mass spectrometry relative to control; method in brief: as §3
[34] = biological target: AmpC (Escherichia coli) (UniProt Q83TT7); assay: as §1, with “291-322” for “8-18”; set-up: scale not given: the % may be the effect or the level left; method in brief: as §2
[35] = biological target: AmpC (Escherichia coli) (UniProt Q83TT7); assay: Aggregation based inhibition of Escherichia coli AmpC assessed as increase in deuteration of AmpC peptide fragment spanning 243-250 amino acid sequence after 8 hrs by hydrogen-deuterium exchange mass spectrometry relative to control; method in brief: as §3
[36] = biological target: AmpC (Escherichia coli) (UniProt Q83TT7); assay: as §1, with “42-56” for “8-18”; set-up: scale not given: the % may be the effect or the level left; method in brief: as §2
[37] = biological target: AmpC (Escherichia coli) (UniProt Q83TT7); assay: Aggregation based inhibition of Escherichia coli AmpC assessed as increase in deuteration of AmpC peptide fragment spanning 323-332 amino acid sequence after 10 mins by hydrogen-deuterium exchange mass spectrometry relative to control; method in brief: as §3
[38] = biological target: AmpC (Escherichia coli) (UniProt Q83TT7); assay: Aggregation based inhibition of Escherichia coli AmpC assessed as increase in deuteration of AmpC peptide fragment spanning 291-322 amino acid sequence after 10 mins by hydrogen-deuterium exchange mass spectrometry relative to control; method in brief: as §3
[39] = biological target: AmpC (Escherichia coli) (UniProt Q83TT7); assay: Aggregation based inhibition of Escherichia coli AmpC assessed as increase in deuteration of AmpC peptide fragment spanning 132-146 amino acid sequence after 8 hrs by hydrogen-deuterium exchange mass spectrometry relative to control; method in brief: as §3
[40] = biological target: AmpC (Escherichia coli) (UniProt Q83TT7); assay: Aggregation based inhibition of Escherichia coli AmpC assessed as increase in deuteration of AmpC peptide fragment spanning 336-350 amino acid sequence after 8 hrs by hydrogen-deuterium exchange mass spectrometry relative to control; method in brief: as §3

Question: Which results are given for `CC(=O)c1c(O)c(C)c(O)c(Cc2c(O)c3c(c(C(=O)/C=C/c4ccccc4)c2O)OC(C)(C)C=C3)c1O`?
Answer: Activity [1]: 35.7%; fold change (FC) [2]: 2.7; Activity [3]: 31.3%; fold change (FC) [4]: 1.7; Activity [5]: 34.8%; fold change (FC) [6]: 2.3; fold change (FC) [7]: 1.8; fold change (FC) [8]: 1.8; Activity [9]: 40.7%; fold change (FC) [10]: 3.7; Activity [11]: 11.8%; fold change (FC) [12]: 3; fold change (FC) [13]: 2.7; fold change (FC) [14]: 2.6; fold change (FC) [15]: 2.5; Activity [16]: 36.9%; Activity [17]: 20.7%; fold change (FC) [18]: 2.5; fold change (FC) [19]: 1.3; fold change (FC) [20]: 1.5; fold change (FC) [21]: 1.6; Activity [22]: 21.6%; fold change (FC) [23]: 1.6; fold change (FC) [24]: 1.8; fold change (FC) [25]: 2.5; fold change (FC) [26]: 2.6; fold change (FC) [27]: 4.2; fold change (FC) [28]: 1.4; fold change (FC) [29]: 1.4; fold change (FC) [30]: 2.6; fold change (FC) [31]: 1.2; Activity [32]: Active; fold change (FC) [33]: 1.9; Activity [34]: 22.3%; fold change (FC) [35]: 1.7; Activity [36]: 44.7%; fold change (FC) [37]: 1.3; fold change (FC) [38]: 1.6; fold change (FC) [39]: 3.4; fold change (FC) [40]: 2
